In ChEMBL document CHEMBL1134857, “The synthesis and biological evaluation of a novel series of antimicrobials of the oxazolidinone class” (Bioorg Med Chem Lett, 2002):
Converted amounts (≈) assume the structure as drawn.

test system: Streptococcus pneumoniae; test: Minimum inhibitory concentration measured against Streptococcus pneumoniae; assay type: functional

Structure (SMILES)	MIC [µg/mL]
CC(=O)NC[C@H]1CN(c2ccc(/C=C\F)c(F)c2)C(=O)O1	2 (≈ 6.75 µM)
COc1ccc(C(C)C)cc1/C(Br)=C/c1ccc(N2C[C@H](CNC(C)=O)OC2=O)cc1F	64 (≈ 127 µM)
CC(=O)NC[C@H]1CN(c2ccc(/C=C(\Br)c3cccc(C(N)=O)c3)c(F)c2)C(=O)O1	4 (≈ 8.4 µM)
CC(=O)NC[C@H]1CN(c2ccc(/C=C(\Br)c3cccc(NC(C)=O)c3)c(F)c2)C(=O)O1	2 (≈ 4.08 µM)
CC(=O)NC[C@H]1CN(c2ccc(/C=C/c3cncc(C#N)c3)c(F)c2)C(=O)O1	16 (≈ 42.1 µM)
CC(=O)NC[C@H]1CN(c2ccc(/C=C(\Br)c3ccco3)c(F)c2)C(=O)O1	0.5 (≈ 1.18 µM)
CC(=O)NC[C@H]1CN(c2ccc(/C=C(\F)S(=O)(=O)c3ccccc3)c(F)c2)C(=O)O1	8 (≈ 18.3 µM)
COC(=O)c1cccc(/C(Br)=C/c2ccc(N3C[C@H](CNC(C)=O)OC3=O)cc2F)c1	32 (≈ 65.1 µM)

test system: Moraxella catarrhalis; test: Minimum inhibitory concentration measured against Moraxella catarrhalis; assay type: functional

Structure (SMILES)	MIC [µg/mL]
CC(=O)NC[C@H]1CN(c2ccc(/C=C\F)c(F)c2)C(=O)O1	32 (≈ 108 µM)
COc1ccc(C(C)C)cc1/C(Br)=C/c1ccc(N2C[C@H](CNC(C)=O)OC2=O)cc1F	32 (≈ 63.3 µM)
CC(=O)NC[C@H]1CN(c2ccc(/C=C(\Br)c3cccc(C(N)=O)c3)c(F)c2)C(=O)O1	16 (≈ 33.6 µM)
CC(=O)NC[C@H]1CN(c2ccc(/C=C(\Br)c3cccc(NC(C)=O)c3)c(F)c2)C(=O)O1	64 (≈ 131 µM)
CC(=O)NC[C@H]1CN(c2ccc(/C=C/c3cncc(C#N)c3)c(F)c2)C(=O)O1	16 (≈ 42.1 µM)
CC(=O)NC[C@H]1CN(c2ccc(/C=C(\Br)c3ccco3)c(F)c2)C(=O)O1	1 (≈ 2.36 µM)
CC(=O)NC[C@H]1CN(c2ccc(/C=C(\F)S(=O)(=O)c3ccccc3)c(F)c2)C(=O)O1	64 (≈ 147 µM)
COC(=O)c1cccc(/C(Br)=C/c2ccc(N3C[C@H](CNC(C)=O)OC3=O)cc2F)c1	> 128

test system: Staphylococcus epidermidis; test: Minimum inhibitory concentration measured against Staphylococcus epidermidis; assay type: functional

Structure (SMILES)	MIC [µg/mL]
CC(=O)NC[C@H]1CN(c2ccc(/C=C\F)c(F)c2)C(=O)O1	8 (≈ 27 µM)
COc1ccc(C(C)C)cc1/C(Br)=C/c1ccc(N2C[C@H](CNC(C)=O)OC2=O)cc1F	> 128
CC(=O)NC[C@H]1CN(c2ccc(/C=C(\Br)c3cccc(C(N)=O)c3)c(F)c2)C(=O)O1	4 (≈ 8.4 µM)
CC(=O)NC[C@H]1CN(c2ccc(/C=C(\Br)c3cccc(NC(C)=O)c3)c(F)c2)C(=O)O1	2 (≈ 4.08 µM)
CC(=O)NC[C@H]1CN(c2ccc(/C=C/c3cncc(C#N)c3)c(F)c2)C(=O)O1	2 (≈ 5.26 µM)
CC(=O)NC[C@H]1CN(c2ccc(/C=C(\Br)c3ccco3)c(F)c2)C(=O)O1	0.25 (≈ 0.591 µM)
CC(=O)NC[C@H]1CN(c2ccc(/C=C(\F)S(=O)(=O)c3ccccc3)c(F)c2)C(=O)O1	8 (≈ 18.3 µM)
COC(=O)c1cccc(/C(Br)=C/c2ccc(N3C[C@H](CNC(C)=O)OC3=O)cc2F)c1	8 (≈ 16.3 µM)

test system: Staphylococcus aureus; test: Minimum inhibitory concentration measured against Staphylococcus aureus; assay type: functional

Structure (SMILES)	MIC [µg/mL]
CC(=O)NC[C@H]1CN(c2ccc(/C=C\F)c(F)c2)C(=O)O1	8 (≈ 27 µM)
COc1ccc(C(C)C)cc1/C(Br)=C/c1ccc(N2C[C@H](CNC(C)=O)OC2=O)cc1F	> 128
CC(=O)NC[C@H]1CN(c2ccc(/C=C(\Br)c3cccc(C(N)=O)c3)c(F)c2)C(=O)O1	4 (≈ 8.4 µM)
CC(=O)NC[C@H]1CN(c2ccc(/C=C(\Br)c3cccc(NC(C)=O)c3)c(F)c2)C(=O)O1	4 (≈ 8.16 µM)
CC(=O)NC[C@H]1CN(c2ccc(/C=C/c3cncc(C#N)c3)c(F)c2)C(=O)O1	4 (≈ 10.5 µM)
CC(=O)NC[C@H]1CN(c2ccc(/C=C(\Br)c3ccco3)c(F)c2)C(=O)O1	1 (≈ 2.36 µM)
CC(=O)NC[C@H]1CN(c2ccc(/C=C(\F)S(=O)(=O)c3ccccc3)c(F)c2)C(=O)O1	8 (≈ 18.3 µM)
COC(=O)c1cccc(/C(Br)=C/c2ccc(N3C[C@H](CNC(C)=O)OC3=O)cc2F)c1	8 (≈ 16.3 µM)

species: Rattus norvegicus; test: Inhibition of mitochondrial protein synthesis (MPS) in rat heart mitochondria; assay type: functional
How it was run: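 Rat heart mitochondria were incubated at 1 mg/mL protein (Bradford) in buffer with translation components (ADP, amino acids). Incorporation of S35 methionine was followed for 1 h at 30 °C, then quenched with cold 5% TCA/5 mM methionine. Triplicate aliquots were filtered, washed and counted. Compounds were tested at 6–7 concentrations, ≤1% organic. IC50 came from the linear portion of the percent-of-control curve, as the mean of ≥2 experiments.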

Structure (SMILES)	IC50 [µM]
CC(=O)NC[C@H]1CN(c2ccc(/C=C/c3cncc(C#N)c3)c(F)c2)C(=O)O1	9.4
COC(=O)c1cccc(/C(Br)=C/c2ccc(N3C[C@H](CNC(C)=O)OC3=O)cc2F)c1	150

biological target: T1, Amine oxidase [flavin-containing] B (Rattus norvegicus, UniProt P19643); test: Inhibition of Monoamine oxidase B in rat primary hepatocytes; assay type: cell-based, Hepatocyte
T1 sequence (P19643 whole entry): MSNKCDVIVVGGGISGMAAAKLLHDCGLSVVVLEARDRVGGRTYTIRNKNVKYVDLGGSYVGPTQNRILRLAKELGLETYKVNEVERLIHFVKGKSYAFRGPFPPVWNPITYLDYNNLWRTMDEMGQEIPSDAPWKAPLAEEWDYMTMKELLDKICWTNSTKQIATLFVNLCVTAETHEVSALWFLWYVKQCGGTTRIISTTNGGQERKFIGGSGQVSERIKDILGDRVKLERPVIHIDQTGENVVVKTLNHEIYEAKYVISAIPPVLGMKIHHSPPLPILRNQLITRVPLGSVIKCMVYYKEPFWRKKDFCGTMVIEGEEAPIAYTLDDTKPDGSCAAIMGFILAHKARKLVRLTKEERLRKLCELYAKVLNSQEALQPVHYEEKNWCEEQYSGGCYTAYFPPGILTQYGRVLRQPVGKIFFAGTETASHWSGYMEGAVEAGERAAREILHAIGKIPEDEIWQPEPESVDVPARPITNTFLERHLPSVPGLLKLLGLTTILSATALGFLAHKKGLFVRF

Structure (SMILES)	IC50 [µM]
CC(=O)NC[C@H]1CN(c2ccc(/C=C/c3cncc(C#N)c3)c(F)c2)C(=O)O1	> 300
COC(=O)c1cccc(/C(Br)=C/c2ccc(N3C[C@H](CNC(C)=O)OC3=O)cc2F)c1	> 300

test system: Enterococcus faecium; test: Minimum inhibitory concentration measured against Enterococcus faecium; assay type: functional

Structure (SMILES)	MIC [µg/mL]
CC(=O)NC[C@H]1CN(c2ccc(/C=C\F)c(F)c2)C(=O)O1	8 (≈ 27 µM)
COc1ccc(C(C)C)cc1/C(Br)=C/c1ccc(N2C[C@H](CNC(C)=O)OC2=O)cc1F	> 128
CC(=O)NC[C@H]1CN(c2ccc(/C=C(\Br)c3cccc(C(N)=O)c3)c(F)c2)C(=O)O1	2 (≈ 4.2 µM)
CC(=O)NC[C@H]1CN(c2ccc(/C=C(\Br)c3cccc(NC(C)=O)c3)c(F)c2)C(=O)O1	2 (≈ 4.08 µM)
CC(=O)NC[C@H]1CN(c2ccc(/C=C/c3cncc(C#N)c3)c(F)c2)C(=O)O1	2 (≈ 5.26 µM)
CC(=O)NC[C@H]1CN(c2ccc(/C=C(\Br)c3ccco3)c(F)c2)C(=O)O1	0.5 (≈ 1.18 µM)
CC(=O)NC[C@H]1CN(c2ccc(/C=C(\F)S(=O)(=O)c3ccccc3)c(F)c2)C(=O)O1	8 (≈ 18.3 µM)
COC(=O)c1cccc(/C(Br)=C/c2ccc(N3C[C@H](CNC(C)=O)OC3=O)cc2F)c1	4 (≈ 8.14 µM)
